# ChEMBL document CHEMBL4689842, “EUbOPEN Chemogenomics Library wave 1” (2021)
# Columns and labels:
# [1] = test system: Fibroblast; test: Incucyte cell viability with human fibroblast; assay type: toxicity, cell-based; conditions: 10 µM, compound concentration 10 uM; note: filed as whole numbers so only -1 and 0 and 1 occur
# [2] = test system: HEK-293T; test: Multiplex assay against HEK293T; assay type: toxicity, cell-based; conditions: human;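 for Population Tubulin-Different-Phenotype (%): share of the cells with healthy nuclei that show this phenotype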
# Outline: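 Live cells were stained at seeding with Hoechst33342, BioTracker Green Microtubule Cytoskeleton Dye, MitoTracker Red and Annexin V Alexa Fluor 680. Following compound addition, they were imaged on a CQ1 microscope at 37°C and 5% CO2 and gated by CellPathfinder machine learning into Hoechst high-intensity objects or normal cells, with normal cells split into healthy, pyknosed or fragmented nuclei and pyknosed cells into mitotic or apoptotic. Tubulin, mitochondrial-mass and membrane-permeability phenotypes are per cents of healthy-nucleus cells.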
# [3] = 12 h, 1 µM, compound concentration 1 uM, replicate 1
# [4] = 12 h, 1 µM, compound concentration 1 uM, replicate 2
# [5] = 12 h, 10 µM, compound concentration 10 uM, replicate 1
# [6] = 12 h, 10 µM, compound concentration 10 uM, replicate 2
# [7] = 24 h, 1 µM, compound concentration 1 uM, replicate 1
# [8] = 24 h, 1 µM, compound concentration 1 uM, replicate 2
# [9] = 24 h, 10 µM, compound concentration 10 uM, replicate 1
# [10] = 24 h, 10 µM, compound concentration 10 uM, replicate 2
# [11] = 48 h, 1 µM, compound concentration 1 uM, replicate 1
# [12] = 48 h, 1 µM, compound concentration 1 uM, replicate 2
# [13] = 48 h, 10 µM, compound concentration 10 uM, replicate 1
# [14] = 48 h, 10 µM, compound concentration 10 uM, replicate 2
structure (smiles),measurement,setting,value
CC(=O)c1cc(-c2cc(C(=O)NC3CC3)ccc2C)c2ncccn12,Growth Rate,"[1]; 0 h, replicate number 2, timepoint 0 hours",1
same,Growth Rate,"[1]; 6 h, replicate number 1, timepoint 6 hours",0
same,Growth Rate,"[1]; 12 h, replicate number 1, timepoint 12 hours",0
same,Growth Rate,"[1]; 18 h, replicate number 1, timepoint 18 hours",0
same,Growth Rate,"[1]; 24 h, replicate number 1, timepoint 24 hours",0
same,Population Apoptotic (%),[2]; [3],51%
same,Population Fragmented Nuclei (%),[2]; [3],11%
same,Population Healthy Nuclei (%),[2]; [3],27%
same,Population Hoechst High Intensity Objects (%),[2]; [3],12%
same,Population Membrane Permeable-Phenotype (%),[2]; [3],3%
same,Population Mitochondria Different-Phenotype (%),[2]; [3],59%
same,Population Mitotic Cells (%),[2]; [3],48%
same,Population Normal (%),[2]; [3],87%
same,Population Pyknosed Nuclei (%),[2]; [3],61%
same,Population Tubulin-Different-Phenotype (%),[2]; [3],36%
same,Total Cell Count,[2]; [3],275
same,Population Apoptotic (%),[2]; [4],16%
same,Population Fragmented Nuclei (%),[2]; [4],1%
same,Population Healthy Nuclei (%),[2]; [4],48%
same,Population Hoechst High Intensity Objects (%),[2]; [4],3%
same,Population Membrane Permeable-Phenotype (%),[2]; [4],5%
same,Population Mitochondria Different-Phenotype (%),[2]; [4],17%
same,Population Mitotic Cells (%),[2]; [4],83%
same,Population Normal (%),[2]; [4],96%
same,Population Pyknosed Nuclei (%),[2]; [4],49%
same,Population Tubulin-Different-Phenotype (%),[2]; [4],21%
same,Total Cell Count,[2]; [4],271
same,Population Apoptotic (%),[2]; [5],50%
same,Population Fragmented Nuclei (%),[2]; [5],12%
same,Population Healthy Nuclei (%),[2]; [5],29%
same,Population Hoechst High Intensity Objects (%),[2]; [5],15%
same,Population Membrane Permeable-Phenotype (%),[2]; [5],4%
same,Population Mitochondria Different-Phenotype (%),[2]; [5],81%
same,Population Mitotic Cells (%),[2]; [5],49%
same,Population Normal (%),[2]; [5],84%
same,Population Pyknosed Nuclei (%),[2]; [5],58%
same,Population Tubulin-Different-Phenotype (%),[2]; [5],39%
same,Total Cell Count,[2]; [5],265
same,Population Apoptotic (%),[2]; [6],22%
same,Population Fragmented Nuclei (%),[2]; [6],6%
same,Population Healthy Nuclei (%),[2]; [6],31%
same,Population Hoechst High Intensity Objects (%),[2]; [6],4%
same,Population Membrane Permeable-Phenotype (%),[2]; [6],5%
same,Population Mitochondria Different-Phenotype (%),[2]; [6],38%
same,Population Mitotic Cells (%),[2]; [6],77%
same,Population Normal (%),[2]; [6],95%
same,Population Pyknosed Nuclei (%),[2]; [6],62%
same,Population Tubulin-Different-Phenotype (%),[2]; [6],21%
same,Total Cell Count,[2]; [6],199
same,Population Apoptotic (%),[2]; [7],51%
same,Population Fragmented Nuclei (%),[2]; [7],15%
same,Population Healthy Nuclei (%),[2]; [7],31%
same,Population Hoechst High Intensity Objects (%),[2]; [7],13%
same,Population Membrane Permeable-Phenotype (%),[2]; [7],2%
same,Population Mitochondria Different-Phenotype (%),[2]; [7],42%
same,Population Mitotic Cells (%),[2]; [7],48%
same,Population Normal (%),[2]; [7],86%
same,Population Pyknosed Nuclei (%),[2]; [7],52%
same,Population Tubulin-Different-Phenotype (%),[2]; [7],26%
same,Total Cell Count,[2]; [7],305
same,Population Apoptotic (%),[2]; [8],10%
same,Population Fragmented Nuclei (%),[2]; [8],5%
same,Population Healthy Nuclei (%),[2]; [8],65%
same,Population Hoechst High Intensity Objects (%),[2]; [8],2%
same,Population Membrane Permeable-Phenotype (%),[2]; [8],1%
same,Population Mitochondria Different-Phenotype (%),[2]; [8],16%
same,Population Mitotic Cells (%),[2]; [8],89%
same,Population Normal (%),[2]; [8],97%
same,Population Pyknosed Nuclei (%),[2]; [8],29%
same,Population Tubulin-Different-Phenotype (%),[2]; [8],25%
same,Total Cell Count,[2]; [8],349
same,Population Apoptotic (%),[2]; [9],46%
same,Population Fragmented Nuclei (%),[2]; [9],18%
same,Population Healthy Nuclei (%),[2]; [9],31%
same,Population Hoechst High Intensity Objects (%),[2]; [9],17%
same,Population Membrane Permeable-Phenotype (%),[2]; [9],0%
same,Population Mitochondria Different-Phenotype (%),[2]; [9],76%
same,Population Mitotic Cells (%),[2]; [9],53%
same,Population Normal (%),[2]; [9],82%
same,Population Pyknosed Nuclei (%),[2]; [9],49%
same,Population Tubulin-Different-Phenotype (%),[2]; [9],38%
same,Total Cell Count,[2]; [9],280
same,Population Apoptotic (%),[2]; [10],28%
same,Population Fragmented Nuclei (%),[2]; [10],7%
same,Population Healthy Nuclei (%),[2]; [10],51%
same,Population Hoechst High Intensity Objects (%),[2]; [10],3%
same,Population Membrane Permeable-Phenotype (%),[2]; [10],4%
same,Population Mitochondria Different-Phenotype (%),[2]; [10],33%
same,Population Mitotic Cells (%),[2]; [10],71%
same,Population Normal (%),[2]; [10],96%
same,Population Pyknosed Nuclei (%),[2]; [10],41%
same,Population Tubulin-Different-Phenotype (%),[2]; [10],30%
same,Total Cell Count,[2]; [10],233
same,Population Apoptotic (%),[2]; [11],44%
same,Population Fragmented Nuclei (%),[2]; [11],15%
same,Population Healthy Nuclei (%),[2]; [11],43%
same,Population Hoechst High Intensity Objects (%),[2]; [11],14%
same,Population Membrane Permeable-Phenotype (%),[2]; [11],10%
same,Population Mitochondria Different-Phenotype (%),[2]; [11],22%
same,Population Mitotic Cells (%),[2]; [11],55%
same,Population Normal (%),[2]; [11],85%
same,Population Pyknosed Nuclei (%),[2]; [11],41%
same,Population Tubulin-Different-Phenotype (%),[2]; [11],28%
same,Total Cell Count,[2]; [11],343
same,Population Apoptotic (%),[2]; [12],8%
same,Population Fragmented Nuclei (%),[2]; [12],6%
same,Population Healthy Nuclei (%),[2]; [12],78%
same,Population Hoechst High Intensity Objects (%),[2]; [12],4%
same,Population Membrane Permeable-Phenotype (%),[2]; [12],4%
same,Population Mitochondria Different-Phenotype (%),[2]; [12],6%
same,Population Mitotic Cells (%),[2]; [12],91%
same,Population Normal (%),[2]; [12],95%
same,Population Pyknosed Nuclei (%),[2]; [12],14%
same,Population Tubulin-Different-Phenotype (%),[2]; [12],21%
same,Total Cell Count,[2]; [12],595
same,Population Apoptotic (%),[2]; [13],57%
same,Population Fragmented Nuclei (%),[2]; [13],24%
same,Population Healthy Nuclei (%),[2]; [13],24%
same,Population Hoechst High Intensity Objects (%),[2]; [13],17%
same,Population Membrane Permeable-Phenotype (%),[2]; [13],1%
same,Population Mitochondria Different-Phenotype (%),[2]; [13],63%
same,Population Mitotic Cells (%),[2]; [13],42%
same,Population Normal (%),[2]; [13],82%
same,Population Pyknosed Nuclei (%),[2]; [13],51%
same,Population Tubulin-Different-Phenotype (%),[2]; [13],36%
same,Total Cell Count,[2]; [13],280
same,Population Apoptotic (%),[2]; [14],17%
same,Population Fragmented Nuclei (%),[2]; [14],6%
same,Population Healthy Nuclei (%),[2]; [14],58%
same,Population Hoechst High Intensity Objects (%),[2]; [14],3%
same,Population Membrane Permeable-Phenotype (%),[2]; [14],5%
same,Population Mitochondria Different-Phenotype (%),[2]; [14],29%
same,Population Mitotic Cells (%),[2]; [14],82%
same,Population Normal (%),[2]; [14],96%
same,Population Pyknosed Nuclei (%),[2]; [14],35%
same,Total Cell Count,[2]; [14],284
